Assay type in all cases: functional
The test system of one assay is HCT-15. The assay can be described thus: Antiproliferative activity against human HCT15 cells assessed as growth inhibition after 48 hrs by sulforhodamine B assay. The note with it: HCT-15, 48 h.
Assay [1] deals with CCRF-CEM. The assay can be described thus: Antiproliferative activity against human CCRF-CEM cells assessed as cell growth at 10 uM after 48 hrs by sulforhodamine B assay relative to control. The note with it: pooled result: one value given for 60 cell lines, strains, targets or settings, read-out: Activity. The method in brief:
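NCI-60 one-dose screen: cells exposed to test compound at a single 10 μM concentration, viability after 48 h read by sulforhodamine B staining; value is growth percent versus negative control, with a time-zero cell control used to determine total cell growth.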
A general note: The SRB assay estimates cell density from bound dye.

In a further assay the test system is UO-31. The assay can be described thus: Antiproliferative activity against human UO31 cells assessed as growth inhibition after 48 hrs by sulforhodamine B assay. The note with it: UO-31, 48 h. The method in brief:
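NCI-60 five-dose follow-up, run only when the one-dose screen indicated activity. Doses 100 μM down to 0.01 μM in log steps (0.01, 0.1, 1, 10, 100 μM). 48 h incubation with sulforhodamine B read-out. A time-zero cell control allowed calculation of GI50 from % growth vs concentration dose–response curves.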

The test system of assay [2] is CCRF-CEM. The assay can be described thus: Antiproliferative activity against human CCRF-CEM cells assessed as growth inhibition after 48 hrs by sulforhodamine B assay. The note with it: pooled result: one value given for 58 cell lines, strains, targets or settings.
Another assay has as its system COLO 205. The assay can be described thus: Induction of cell cycle arrest in human COLO205 cells assessed as increase in accumulation of cells at G2/M phase at 2 uM after 24 hrs by PI/RNase staining based flow cytometry (reference value: 18.6%). The method in brief:
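Positive-control arm of the COLO 205 cell-cycle assay: nocodazole 2 μM for 24 h. Culture conditions as above (RPMI, 10% FBS, 37 °C, 5% CO2). Ethanol-fixed cells stained with PI/RNase 40 min at 37 °C and analysed by imaging cytometry for phase distribution. Three independent experiments.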
On the technique in general: Flow cytometry measures light scatter and fluorescence of single cells or particles in a stream.

SMILES strings stand for the structures. The source made the active and inactive calls. No cut-off for these calls is given here.

One may read the GI50 as the concentration giving 50% growth inhibition. As for `COC(=O)[C@]12CC[C@@H](C)[C@H](C)[C@H]1C1=CC[C@@H]3[C@@]4(C)C/C(=N\O)[C@H](O)[C@@]5(C)COC(=C45)C[C@@]3(C)[C@]1(C)CC2`, the GI50 in the assay with HCT-15, in the assay with UO-31 and in the assay on CCRF-CEM [2] was 6.6 µM throughout. Besides, in the assay with CCRF-CEM [1], the growth at 10 µM is -76.9%.

`COC(=O)[C@]12CC[C@@H](C)[C@H](C)[C@H]1C1=CC[C@@H]3[C@@](C)(CC#N)C4=C(C[C@@]3(C)[C@]1(C)CC2)OC[C@]4(C)C=O`: the GI50 in the assay with HCT-15, in the assay on UO-31 and in the assay on CCRF-CEM [2] was 4.9 µM each time. The growth at 10 µM in the assay on CCRF-CEM [1] was -18.1%.

Turning to `COC(=O)[C@]12CC[C@@H](C)[C@H](C)[C@H]1C1=CC[C@@H]3[C@@]4(C)C=C(O)C(=O)[C@@]5(C)COC(=C54)C[C@@]3(C)[C@]1(C)CC2`, the GI50 in the assay on HCT-15, in the assay with UO-31 and in the assay on CCRF-CEM [2] was 8.9 µM in each case. The growth at 10 µM in the assay with CCRF-CEM [1] is -58.9%.

On to `COC(=O)[C@]12CC[C@@H](C)[C@H](C)[C@H]1C1=CC[C@@H]3[C@@]4(C)C[C@@H](OC(=O)/C=C/c5ccccc5)[C@H](O)[C@@](C)(CO)[C@@H]4[C@H](O)C[C@@]3(C)[C@]1(C)CC2`, for which the GI50 in the assay on HCT-15, in the assay on UO-31 and in the assay on CCRF-CEM [2] was 2.4 µM throughout. For the same compound, the growth at 10 µM in the assay on CCRF-CEM [1] is -4.8%.

For the compound `COC(=O)[C@]12CC[C@@H](C)[C@H](C)[C@H]1C1=CC(=O)[C@@H]3[C@@]4(C)C[C@@H](O)[C@H](O)[C@@]5(C)COC(=C45)C[C@@]3(C)[C@]1(C)CC2`, the growth at 10 µM in the assay with CCRF-CEM [1] was found to be 51.5%.

Consider `COC(=O)[C@]12CC[C@@H](C)[C@H](C)[C@H]1C1=CC[C@@H]3[C@@]4(C)C[C@@H](O)[C@H](O)[C@@](C)(CO)[C@@H]4[C@H](O)C[C@@]3(C)[C@]1(C)CC2`, for which the GI50 in the assay on HCT-15, in the assay with UO-31 and with CCRF-CEM [2] was 12.9 µM each time. Also, the growth at 10 µM in the assay on CCRF-CEM [1] is -54.1%.

As for `COC(=O)[C@]12CC[C@@H](C)[C@H](C)[C@H]1C1=CC[C@@H]3[C@@]4(C)CC(=O)[C@H](OC(=O)/C=C/c5ccccc5)[C@@]5(C)COC(=C45)C[C@@]3(C)[C@]1(C)CC2`, the growth at 10 µM with CCRF-CEM [1] is 78.2%.

Take `COC(=O)[C@]12CC[C@@H](C)[C@H](C)[C@H]1C1=CC[C@@H]3[C@@]4(C)C[C@@H](O)[C@H](O)[C@@](C)(CO)C4=CC[C@@]3(C)[C@]1(C)CC2`: the GI50 in the assay on HCT-15, with UO-31 and with CCRF-CEM [2] was 17 µM in each case. The growth at 10 µM in the assay on CCRF-CEM [1] was -55.4%.

With `COC(=O)[C@]12CC[C@@H](C)[C@H](C)[C@H]1C1=CC[C@@H]3[C@@]4(C)CC(=O)[C@H](O)[C@@]5(C)COC(=C45)C[C@@]3(C)[C@]1(C)CC2`, the GI50 in the assay on HCT-15, in the assay on UO-31 and with CCRF-CEM [2] was 18.2 µM each time. In addition, the growth at 10 µM in the assay with CCRF-CEM [1] was -62.9%.

Turning to `COC(=O)[C@]12CC[C@@H](C)[C@H](C)[C@H]1C1=CC[C@@H]3[C@@]4(C)C=C(O)C(=O)C(C)=C4C(=O)C[C@@]3(C)[C@]1(C)CC2`, the growth at 10 µM with CCRF-CEM [1] is 67.8%.

Turning to `C[C@H]1[C@H](C)CC[C@]2(C(=O)O)CC[C@]3(C)C(=CC[C@@H]4[C@@]5(C)C[C@@H](O)[C@H](O)[C@@](C)(CO)[C@@H]5[C@H](O)C[C@]43C)[C@H]12` [MADECASSIC ACID], the growth at 10 µM in the assay with CCRF-CEM [1] turned out to be 99.2%.

As to `COC(=O)[C@]12CC[C@@H](C)[C@H](C)[C@H]1C1=CC[C@@H]3[C@@]4(C)C[C@@H](O)[C@H](O)[C@@]5(C)COC(=C45)C[C@@]3(C)[C@]1(C)CC2`, in the assay on CCRF-CEM [1], the growth at 10 µM was 85.8%.

`COC(=O)Nc1nc2cc(C(=O)c3cccs3)ccc2[nH]1`: in the assay with COLO 205, the outcome was Active.

`COC(=O)[C@]12CC[C@@H](C)[C@H](C)[C@H]1C1=CC[C@@H]3[C@@]4(C)C[C@@H](OC(C)=O)[C@H](OC(C)=O)[C@@](C)(COC(C)=O)[C@@H]4[C@H](O)C[C@@]3(C)[C@]1(C)CC2`: the GI50 with HCT-15, in the assay with UO-31 and in the assay on CCRF-CEM [2] was 1.7 µM throughout. Further, the growth at 10 µM in the assay on CCRF-CEM [1] was 8%.

`COC(=O)[C@]12CC[C@@H](C)[C@H](C)[C@H]1C1=CC(=O)[C@@H]3[C@@]4(C)C[C@@H](OC(C)=O)[C@H](OC(C)=O)[C@@](C)(COC(C)=O)[C@@H]4C(=O)C[C@@]3(C)[C@]1(C)CC2`: in the assay with CCRF-CEM [1], the growth at 10 µM was determined as 45.8%.

Take `COC(=O)[C@]12CC[C@@H](C)[C@H](C)[C@H]1C1=CC[C@@H]3[C@@]4(C)C[C@@H](OC(C)=O)[C@H](O)[C@@](C)(CO)[C@@H]4[C@H](O)C[C@@]3(C)[C@]1(C)CC2`: the GI50 in the assay with HCT-15, in the assay on UO-31 and with CCRF-CEM [2] was 11 µM each time. In addition, in the assay with CCRF-CEM [1], the growth at 10 µM is -79.2%.

Regarding `COC(=O)[C@]12CC[C@@H](C)[C@H](C)[C@H]1C1=CC[C@@H]3[C@@]4(C)CC(=O)[C@H](O)[C@@](C)(CO)[C@@H]4C(=O)C[C@@]3(C)[C@]1(C)CC2`, the GI50 in the assay on HCT-15, in the assay on UO-31 and in the assay on CCRF-CEM [2] was 10 µM throughout. Besides, the growth at 10 µM in the assay with CCRF-CEM [1] is -22.4%.

Consider `COC(=O)[C@]12CC[C@@H](C)[C@H](C)[C@H]1C1=CC[C@@H]3[C@@]4(C)C[C@@H](OC(=O)c5ccco5)[C@H](O)[C@@](C)(CO)[C@@H]4[C@H](O)C[C@@]3(C)[C@]1(C)CC2`, for which the GI50 in the assay with HCT-15, in the assay with UO-31 and in the assay with CCRF-CEM [2] was 2.3 µM each time. In the assay with CCRF-CEM [1], the growth at 10 µM was -83%.

In the case of `COC(=O)[C@]12CC[C@@H](C)[C@H](C)[C@H]1C1=CC[C@@H]3[C@@]4(C)C=C(O)C(=O)C(C)=C4CC[C@@]3(C)[C@]1(C)CC2`, the concentration for 50% growth inhibition (GI50) with HCT-15, in the assay with UO-31 and in the assay with CCRF-CEM [2] was 12 µM throughout. Moreover, the growth at 10 µM in the assay with CCRF-CEM [1] came to 31.7%.

The values are drawn from ChEMBL document CHEMBL4334460, “Madecassic Acid Derivatives as Potential Anticancer Agents: Synthesis and Cytotoxic Evaluation” (2019).
